{"data": "Measured values pooled from the literature", "PIM3": "Serine/threonine-protein kinase pim-3 (PIM3, Homo sapiens, UniProt Q86V86)", "note": "Protocols differ between the studies behind these lines."}
{"SMILES": "N#Cc1ccc(NCCNCC(=O)N2N=CCC2C#N)nc1 (centres unmarked)", "target": "Dipeptidyl peptidase 2 (Homo sapiens, UniProt Q9UHL4)", "test": "enzyme activity, inhibitor", "conditions": "10 µM", "measurement": "inhibition", "result": "30%"}
{"SMILES": "C=CC(=O)N1CCC[C@@H](n2nc(-c3ccc(Oc4ccccc4)cc3)c3c(N)ncnc32)C1", "target": "Dual specificity tyrosine-phosphorylation-regulated kinase 1B (DYRK1B, Homo sapiens, UniProt Q9Y463)", "test": "cell-free assay", "conditions": "1 µM", "measurement": "remaining signal", "result": "136%"}
{"SMILES": "COc1ncccc1-c1cnn2ccc(N3CCN(C(=O)OC(C)C)CC3)nc12", "target": "Dual specificity testis-specific protein kinase 1 (TESK1, Homo sapiens, UniProt Q15569)", "test": "binding, competition with immobilised ligand", "conditions": "1 µM", "measurement": "remaining binding", "result": "93%"}
{"SMILES": "CCN(CC)CCCC[C@H](NC(=O)[C@H](CC(C)C)NC(=O)[C@H](C)NC(=O)[C@H](Cc1ccccc1)NC(=O)c1ccc(C(C)(C)C)cc1)C(=O)N[C@@H](CO)C(=O)OC", "target": "Bromodomain testis-specific protein, BD1 (BRDT, Homo sapiens, UniProt Q58F21)", "test": "thermal stability, DSF", "conditions": "25 µM", "measurement": "ΔTm", "result": "-0.19 °C"}
{"SMILES": "CCOC(=O)c1ccc(OC(=O)CCCCCNC(=N)N)cc1", "target": "Ubiquitin carboxyl-terminal hydrolase isozyme L3 (UCHL3, Homo sapiens, UniProt P15374)", "test": "enzyme activity, inhibitor", "conditions": "10 µM", "measurement": "inhibition", "result": "4%"}
{"SMILES": "Cc1nn(C)cc1-c1nc2c(N3CCN(Cc4ccc(Cl)cc4)CC3)c(Cl)cnc2[nH]1", "target": "PIM3", "test": "binding, competition with immobilised ligand", "conditions": "1 µM", "measurement": "remaining binding", "result": "100%"}
{"SMILES": "O=C(Nc1cccnn1)N1CCN([C@@H]2CCOc3cc(C(F)(F)F)ccc32)CC1", "target": "5-hydroxytryptamine receptor 1B (Htr1b, Rattus norvegicus, UniProt P28564)", "test": "cell-free assay", "conditions": "20 µM", "measurement": "inhibition", "result": "9%"}
{"SMILES": "Nc1ncc(-c2nc(N3CCOCC3)nc(N3CCOCC3)n2)c(C(F)F)n1", "target": "PIM3", "test": "binding, competition with immobilised ligand", "conditions": "10 µM", "measurement": "remaining binding", "result": "89%"}
